Values after ≈ are worked out from the molar mass of the structure shown.
Tests used:
Listeria monocytogenes = test: Antimicrobial activity against Listeria monocytogenes EGD after 24 hrs; format: functional
Staphylococcus aureus [1] = test: Antimicrobial activity against Staphylococcus aureus ATCC 25923 assessed as log reduction in bacterial count at 1 mg/L after 5 hrs; format: functional
In short: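 Time-course test with S. aureus ATCC 25923, either in Mueller-Hinton broth or after phagocytosis by THP-1 cells. Samples were taken over a 5 h incubation with drug at 1 mg/liter. Read-out was the change in CFU relative to the initial inoculum, reported as means.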

[2] = Ratio of drug level for cellular to extracellular region of Staphylococcus aureus infected rat fibroblast at 4 mg/liter after 2 hrs; format: ADME, cell-based
In short: (§1)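 Cells were exposed to [14C]radezolid for 2 or 24 h. Cell-associated drug in lysates was measured by liquid scintillation counting (detection limit 0.003 mg/liter; linear 0.01–0.78 mg/liter). Content was normalised to cell protein (Lowry). It was converted to apparent cellular concentration at 5 μl per mg protein and expressed relative to the extracellular concentration.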

Staphylococcus aureus [3] = test: Bacteriostatic activity against linezolid-susceptible Staphylococcus aureus SA238 infected in rat fibroblast cells after 24 hrs; format: functional
In short: (§2)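 Adherent nonphagocytic cells were infected at 5 × 10^7 to 1 × 10^8 bacteria/ml with 2 h phagocytosis. Cells used: Calu-3 bronchial epithelium grown in uncoated flasks, neonatal foreskin keratinocytes on collagen-coated wells, primary human osteoblasts, and primary rat embryo fibroblasts. Antibiotic was then given over a concentration range for 24 h. Cs came from a sigmoidal fit of CFU change.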

Staphylococcus aureus [4] = test: Bacteriostatic activity against linezolid-susceptible Staphylococcus aureus SA238 infected in Calu-3 cells after 24 hrs; format: functional; in short: as §2
Staphylococcus aureus [5] = test: Antimicrobial activity against Staphylococcus aureus infected in THP1 cells after 24 hrs; format: functional, organism-based; details: THP-1, 24 h
In short: (§3)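 Bacteria were phagocytosed by human THP-1 macrophage-like cells, then exposed to a range of drug concentrations for a fixed time: 24 h for S. aureus, S. epidermidis and L. monocytogenes, 48 h for L. pneumophila. Change in CFU versus the initial inoculum was fitted with a sigmoidal curve to give Emin, Emax (relative maximal efficacy), EC50 and static concentration (Cs).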

Staphylococcus aureus [6] = test: Bacteriostatic activity against linezolid-resistant Staphylococcus aureus SA238L infected in HUVEC cells after 24 hrs; format: functional
In short: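 HUVEC were grown in endothelial growth medium on gelatin-treated flasks. They were infected with 2 × 10^6 bacteria/ml for 1 h phagocytosis, then exposed 24 h to graded antibiotic concentrations. CFU change from the initial inoculum was fitted to a sigmoidal curve to obtain the static concentration (Cs).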

Staphylococcus aureus [7] = test: Antimicrobial activity against linezolid-susceptible Staphylococcus aureus SA238 infected in THP1 cells after 24 hrs; format: functional, organism-based; details: SA238, THP-1, 24 h; in short: as §3
Staphylococcus aureus [8] = test: Bacteriostatic activity against linezolid-resistant Staphylococcus aureus SA238L infected in human epidermal keratinocytes cells after 24 hrs; format: functional; in short: as §2
Staphylococcus aureus [9] = test: Antimicrobial activity against linezolid-susceptible Staphylococcus aureus ATCC 25923 infected in THP1 cells after 24 hrs; format: functional, organism-based; details: ATCC 25923, THP-1, 24 h; in short: as §3
THP-1 = test: Ratio of drug level for cellular to extracellular region of Staphylococcus aureus infected human THP-1 cells at 4 mg/liter after 24 hrs; format: ADME, cell-based; details: thp-1, 24 h; in short: as §1
[10] = Ratio of drug level for cellular to extracellular region of Staphylococcus aureus infected human osteoblast at 4 mg/liter after 24 hrs; format: ADME, cell-based; in short: as §1
Staphylococcus aureus [11] = test: Antimicrobial activity against linezolid-susceptible Staphylococcus aureus SA040 infected in THP1 cells assessed as log reduction in bacterial count after 24 hrs; format: functional, THP-1; in short: as §3
Staphylococcus aureus [12] = test: Antimicrobial activity against linezolid resistant methicillin-susceptible Staphylococcus aureus SA040L after 24 hrs; format: functional
Staphylococcus aureus [13] = test: Antimicrobial activity against linezolid-susceptible Staphylococcus aureus SA040 infected in THP1 cells after 24 hrs; format: functional, organism-based; details: SA040, THP-1, 24 h; in short: as §3
HUVEC [14] = test: Ratio of drug level for cellular to extracellular region of Staphylococcus aureus infected HUVEC cells at 4 mg/liter after 24 hrs; format: ADME, cell-based; details: human; in short: as §1
Staphylococcus aureus [15] = test: Antimicrobial activity against linezolid-resistant Staphylococcus aureus SA238L infected in rat fibroblast cells assessed as log reduction in bacterial count after 24 hrs; format: functional
In short: (§4)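 S. aureus was internalized by adherent nonphagocytic cells: Calu-3, HUVEC, keratinocytes on collagen-coated wells, osteoblasts, or rat embryo fibroblasts. Inoculum was 5 × 10^7 to 1 × 10^8 bacteria/ml with 2 h phagocytosis (HUVEC: 2 × 10^6/ml, 1 h). Cells were then exposed to graded drug concentrations for 24 h. CFU change versus the original inoculum was fitted sigmoidally for Emax and Cs.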

Staphylococcus aureus [16] = test: Antimicrobial activity against hospital acquired methicillin-resistant Staphylococcus aureus ATCC 33591 after 24 hrs; format: functional; details: ATCC 33591, 24 h
Staphylococcus aureus [17] = test: Antimicrobial activity against community acquired methicillin-resistant Staphylococcus aureus NRS192 after 24 hrs; format: functional; details: NRS192, 24 h
Staphylococcus aureus [18] = test: Bacteriostatic activity against linezolid-susceptible Staphylococcus aureus SA238 infected in human epidermal keratinocytes cells after 24 hrs; format: functional; in short: as §2
Staphylococcus aureus [19] = test: Bacteriostatic activity against linezolid-susceptible Staphylococcus aureus ATCC 33591 infected in THP1 cells after 24 hrs; format: functional, THP-1
In short: (§5)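 Human THP-1 myelomonocytic (macrophage-like) cells infected with S. aureus, then exposed 24 h to a range of antibiotic concentrations. CFU change was measured against the initial inoculum. A sigmoidal dose-response curve was fitted to give Emin, Emax and EC50, and the apparent static concentration (Cs) was taken from the fit.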

Staphylococcus aureus [20] = test: Antimicrobial activity against linezolid-susceptible Staphylococcus aureus SA238 infected in human osteoblasts cells assessed as log reduction in bacterial count after 24 hrs; format: functional; in short: as §4
Staphylococcus aureus [21] = test: Antimicrobial activity against linezolid-susceptible Staphylococcus aureus SA238 infected in HUVEC cells assessed as log reduction in bacterial count after 24 hrs; format: functional; in short: as §4
[22] = Ratio of drug level for cellular to extracellular region of Staphylococcus aureus infected rat fibroblast at 4 mg/liter after 24 hrs; format: ADME, cell-based; in short: as §1
Staphylococcus aureus [23] = test: Bacteriostatic activity against linezolid-resistant Staphylococcus aureus SA238L infected in THP1 cells after 24 hrs; format: functional, THP-1; in short: as §5
Staphylococcus aureus [24] = test: Bacteriostatic activity against linezolid-susceptible Staphylococcus aureus NRS384 infected in THP1 cells after 24 hrs; format: functional, THP-1; in short: as §5
Staphylococcus aureus [25] = test: Antimicrobial activity against methicillin-resistant, vancomycin intermediate Staphylococcus aureus NRS18 after 24 hrs; format: functional; details: NRS18, 24 h
HUVEC [26] = test: Ratio of drug level for cellular to extracellular region of Staphylococcus aureus infected HUVEC cells at 4 mg/liter after 2 hrs; format: ADME, cell-based; details: human; in short: as §1
Staphylococcus aureus [27] = test: Antimicrobial activity against linezolid-resistant Staphylococcus aureus SA238L infected in THP1 cells after 24 hrs; format: functional, organism-based; details: THP-1, 24 h; in short: as §3
Staphylococcus aureus [28] = test: Antimicrobial activity against linezolid-resistant Staphylococcus aureus SA238L infected in HUVEC cells assessed as log reduction in bacterial count after 24 hrs; format: functional; in short: as §4
Staphylococcus aureus [29] = test: Antimicrobial activity against linezolid-resistant Staphylococcus aureus SA238L infected in human osteoblasts cells assessed as log reduction in bacterial count after 24 hrs; format: functional; in short: as §4
Staphylococcus aureus [30] = test: Antimicrobial activity against linezolid-susceptible Staphylococcus aureus NRS384 infected in THP1 cells after 24 hrs; format: functional, organism-based; details: NRS384, THP-1, 24 h; in short: as §3
[31] = Ratio of drug level for cellular to extracellular region of Staphylococcus aureus infected human osteoblast at 4 mg/liter after 2 hrs; format: ADME, cell-based; in short: as §1
Staphylococcus aureus [32] = test: Antimicrobial activity against linezolid-susceptible Staphylococcus aureus SA238 infected in THP1 cells assessed as log reduction in bacterial count after 24 hrs; format: functional, THP-1; in short: as §3

For `CC(=O)NC[C@H]1CN(c2ccc(-c3ccc(CNCc4cnn[nH]4)cc3)c(F)c2)C(=O)O1` [RADEZOLID], the MIC (Listeria monocytogenes) was 0.03 µg/mL (≈ 0.0684 µM), the log10cfu (Staphylococcus aureus [1]) was 2 and the Ratio [2] was 14.4. The Activity (Staphylococcus aureus [3]) was 0.6 mg/L, the Activity (Staphylococcus aureus [4]) was 0.6 mg/L and the EC50 (Staphylococcus aureus [5]) was 0.24 µg/mL (≈ 0.547 µM). It also gave an Activity (Staphylococcus aureus [6]) of 0.6 mg/L, an EC50 (Staphylococcus aureus [7]) of 0.16 µg/mL (≈ 0.365 µM) and an Activity (Staphylococcus aureus [8]) of 0.6 mg/L. The EC50 (Staphylococcus aureus [9]) was 0.24 µg/mL (≈ 0.547 µM), the Ratio (THP-1) was 9.8 and the Ratio [10] was 9.7. The log10cfu (Staphylococcus aureus [11]) was -0.96, the MIC (Staphylococcus aureus [12]) was 2 µg/mL (≈ 4.56 µM) and the EC50 (Staphylococcus aureus [13]) was 0.09 µg/mL (≈ 0.205 µM). It also gave a Ratio (HUVEC [14]) of 10.5, a log10cfu (Staphylococcus aureus [15]) of 0.6 and an MIC (Staphylococcus aureus [16]) of 0.5 µg/mL (≈ 1.14 µM). The MIC (Staphylococcus aureus [17]) was 0.5 µg/mL (≈ 1.14 µM), the Activity (Staphylococcus aureus [18]) was 0.6 mg/L and the Activity (Staphylococcus aureus [19]) was 0.56 mg/L. For the same compound, the log10cfu (Staphylococcus aureus [20]) was 0.6, the log10cfu (Staphylococcus aureus [21]) was 0.6 and the Ratio [22] was 10.9. For the same compound, the Activity (Staphylococcus aureus [23]) was 0.97 mg/L, the Activity (Staphylococcus aureus [24]) was 0.32 mg/L and the MIC (Staphylococcus aureus [25]) was 0.25 µg/mL (≈ 0.57 µM). The Ratio (HUVEC [26]) was 9.5, the EC50 (Staphylococcus aureus [27]) was 0.29 µg/mL (≈ 0.661 µM) and the log10cfu (Staphylococcus aureus [28]) was 0.6. For the same compound, the log10cfu (Staphylococcus aureus [29]) was 0.6, the EC50 (Staphylococcus aureus [30]) was 0.07 µg/mL (≈ 0.16 µM) and the Ratio [31] was 9.8. The log10cfu (Staphylococcus aureus [32]) was -0.79.
